Test results published in article PMC9685603 (ACS Omega, 2022).
“Also recorded” adds a separate entry of the source.

System: HEK 293 cells
Assay: MTT cell viability
Format: cell-based, human
Settings: MTT assay, 48 h, studied concentration range 100–0.01 μM
How it was run: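 Seeding in DMEM with 10% FBS was 8000 cells/well for MCF-7 and MDA-MB-468 and 5000 cells/well for HEK 293. Cells were held 24 h at 37 °C, 5% CO2, humidified, then exposed to test compounds at varied concentrations for 48 h. MTT reagent (5 mg/mL) was added for 2–4 h and formazan dissolved in DMSO. Absorbance was read at 570/690 nm and % survival calculated.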

## O=S(=O)(NN=Cc1cn(CCN2CCOCC2)c2ccccc12)c1ccc(Cl)cc1 [Compound 5f, 4-Chloro-N′-((1-(2-morpholinoethyl)-1H-indol-3-yl)methylene)benzenesulfonohydrazide]
  toxicity against HEK 293 noncancerous cells: biocompatible; also recorded: nontoxic
